Assay results: paper PMC10286293 (ACS Omega, 2023)

Experiments:
Hygroscopicity test = assay type: physicochemical; conditions: for percentage weight gain on the first day: 298 K, relative humidity 90 ± 5%; for hygroscopicity class (Chinese Pharmacopoeia): by weight gain
S. pneumoniae = experiment: Antibacterial activity; assay type: cell-based, Streptococcus pneumoniae; conditions: Figure 9, trimethoprim vs compound 1 vs 5-fluorouracil
Procedure, shortened: (§1)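 Two-fold broth microdilution at ten concentrations (32, 16, 8, 4, 2, 1, 0.5, 0.25, 0.125, 0.0625 μg/mL) of test compound with bacterial suspension in medium. Medium-only and bacteria-plus-medium controls were included. Plates were incubated at 310 K for 24 h, and OD600 gave the MIC.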

S. aureus = experiment: Antibacterial activity; assay type: cell-based, Staphylococcus aureus; conditions: Figure 9, trimethoprim vs compound 1 vs 5-fluorouracil
Procedure, shortened: as §1

S. dysenteriae = experiment: Antibacterial activity; assay type: cell-based, Shigella dysenteriae; conditions: Figure 9, trimethoprim vs compound 1 vs 5-fluorouracil
Procedure, shortened: as §1

P. aeruginosa = experiment: Antibacterial activity; assay type: cell-based, Pseudomonas aeruginosa; conditions: Figure 9, trimethoprim vs compound 1 vs 5-fluorouracil
Procedure, shortened: as §1

[1] = test system: human colon cancer cells (SW480); experiment: In vitro anticancer activity, MTT assay; assay type: cell-based; conditions: SW480 (human rectal cancer cells), MTT, 24, 48, 72 h, dose-dependent
Procedure, shortened: (§2)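 Cells were grown in DMEM with 10% FBS, 1% penicillin and 1% streptomycin at 37 °C, 5% CO2, and used in log phase (85–95% confluent). They were seeded at 3 × 10^5 cells/mL, grown 24 h, then exposed to a range of test compound concentrations for 24, 48 or 72 h, with a positive control. MTT (5 mg/mL stock) was added for 4 h at 37 °C. Formazan was dissolved in DMSO and read at 490 nm after 10 min shaking, with blank-well correction.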

[2] = test system: lung cancer cells (H1299); experiment: In vitro anticancer activity, MTT assay; assay type: cell-based, human; conditions: MTT, 24, 48, 72 h, dose-dependent
Procedure, shortened: as §2

[3] = test system: breast cancer cells (MDA-MB-231); experiment: In vitro anticancer activity, MTT assay; assay type: cell-based, human; conditions: MDA-MB-231 breast cancer cells, MTT, 24, 48, 72 h, dose-dependent
Procedure, shortened: as §2

mice = conditions: cited from earlier work
[4] = Intrinsic dissolution rate in pure water; assay type: physicochemical; conditions: 310 K, 100 rpm

Compound | percentage weight gain on the first day (Hygroscopicity test) | hygroscopicity class (Chinese Pharmacopoeia) (Hygroscopicity test) | antibacterial activity, comparison in words (S. pneumoniae) | antibacterial activity, comparison in words (S. aureus) | antibacterial activity, comparison in words (S. dysenteriae) | antibacterial activity, comparison in words (P. aeruginosa) | inhibition effect on cancer cells [1] | inhibition effect on cancer cells [2] | inhibition effect on cancer cells [3] | oral LD50 (mice) | IDR (intrinsic dissolution rate) [4]
O=c1[nH]cc(F)c(=O)[nH]1 [5-fluorouracil] | 0.19% | slightly hygroscopic (slightly hygroscopic ≥ 0.2%) | the greatest | the greatest | the greatest | the greatest | significant inhibition effect | significant inhibition effect | significant inhibition effect | 220 mg/kg | –
COc1cc(Cc2cnc(N)nc2N)cc(OC)c1OC [trimethoprim] | 0.20% | slightly hygroscopic (slightly hygroscopic ≥ 0.2%) | – | greater than that of compound 1 | – | – | – | – | – | > 5300 mg/kg | 0.039 mg cm^–2 min^–1
